# Active and inactive are the calls of the source. The calls are words filed in the database; no cut-off is given here.
# Experiments:
# [1] = system: SNB-75; experiment: Antiproliferative activity against human SNB75 cells assessed as reduction in cell viability after 48 hrs by CellTiter-Blue assay; assay type: functional; details: SNB-75, 48 h, read-out: LC50 (the source's name)
# How it was run: (§1)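 NCI-60 panel lines grown in RPMI1640 with 10% FBS at 37 °C, 5% CO₂. Seeded at 5,000–10,000 cells/well and pre-incubated overnight. Exposed for 48 h to six 10-fold dilutions (top final 10 μM), with a time-zero plate read at dosing. CellTiter-Blue (0.125 mg/mL) for 2–4 h, fluorescence 560/590 nm, triplicate curves.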
# [2] = system: CAKI-1; experiment: Antiproliferative activity against human Caki1 cells assessed as reduction in cell viability after 48 hrs by CellTiter-Blue assay; assay type: functional; details: CAKI-1, 48 h, read-out: LC50 (the source's name)
# How it was run: (§2)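 Cells grown in RPMI1640 with 10% FBS at 37 °C, 5% CO₂. 5,000–10,000 cells/well were pre-incubated overnight, and a time-zero CellTiter-Blue read was taken. Six 10-fold dilutions (top final 10 μM) were applied for 48 h, followed by 0.125 mg/mL CellTiter-Blue for 2–4 h. Resorufin fluorescence was read at ex 560/em 590 nm. […] Triplicates.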
# [3] = system: RS4-11; experiment: Effect on LC3 degradation in human RS4:11 cells harboring wild type p53/FLT3 at 50 to 200 nM after 24 hrs by Western blot analysis; assay type: functional, cell-based
# How it was run: (§3)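 Cells (1,500,000 per well) grown 12 h, then drug-treated as specified. Lysed in RIPA buffer, sonicated, centrifuged, protein normalized by BCA. Run on 4–12% Bis-Tris gels in MES, transferred, probed overnight at 4 °C with primary antibodies at 1/1000. Actin served as reference for LC3-II quantitation.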
# [4] = system: SR; experiment: Induction of apoptosis in human SR cells harboring wild type p53 assessed as pro-caspase 3 cleavage at 50 to 200 nM after 24 hrs by Western blot anlaysis; assay type: functional, cell-based; how it was run: as §3
# [5] = system: HL-60(TB); experiment: Antiproliferative activity against human HL-60(TB) cells assessed as reduction in cell viability after 48 hrs by CellTiter-Blue assay; assay type: functional; details: HL-60, 48 h, read-out: LC50 (the source's name); how it was run: as §2
# [6] = system: PC-3; experiment: Antiproliferative activity against human PC3 cells assessed as reduction in cell viability after 48 hrs by CellTiter-Blue assay; assay type: functional; details: PC-3, 48 h, read-out: LC50 (the source's name); how it was run: as §2
# [7] = system: HCT-15; experiment: Antiproliferative activity against human HCT15 cells assessed as reduction in cell viability after 48 hrs by CellTiter-Blue assay; assay type: functional; details: HCT-15, 48 h, read-out: LC50 (the source's name); how it was run: as §2
# [8] = Cmax in CD1 mouse at 20 mg/kg, po via gavage after 24 hrs by LC-MS/MS analysis; assay type: ADME, organism-based; design: dose 20 mg/kg, route oral; details: in vivo
# How it was run: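 Male CD-1 mice, fasted overnight, 3 per route; compound in PBS with 5% DMSO, iv bolus 5 mg/kg or oral gavage 20 mg/kg. Blood sampled at 5, 15, 30 min and 1–24 h. Plasma protein-precipitated with acetonitrile plus internal standard, quantified by LC-MS/MS (MRM). AUC by linear trapezoidal method; parameters by non-compartmental analysis.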
# [9] = system: NCI-H23; experiment: Antiproliferative activity against human NCI-H23 cells assessed as reduction in cell viability after 48 hrs by CellTiter-Blue assay; assay type: functional; details: NCI-H23, 48 h, read-out: LC50 (the source's name); how it was run: as §2
# [10] = system: SK-MEL-2; experiment: Antiproliferative activity against human SK-MEL-2 cells assessed as reduction in cell viability after 48 hrs by CellTiter-Blue assay; assay type: functional; details: SK-MEL-2, 48 h, read-out: LC50 (the source's name); how it was run: as §2
# [11] = system: T47D; experiment: Antiproliferative activity against human T47D cells assessed as reduction in cell viability after 48 hrs by CellTiter-Blue assay; assay type: functional; details: read-out: LC50 (the source's name); how it was run: as §1
# [12] = system: MOLT-4; experiment: Antiproliferative activity against human MOLT4 cells assessed as reduction in cell viability after 48 hrs by CellTiter-Blue assay; assay type: functional; details: MOLT-4, 48 h, read-out: LC50 (the source's name); how it was run: as §2
# [13] = system: MV4-11; experiment: Inhibition of ERK phosphorylation in human MV4-11 cells harboring wild type p53/FLT3-ITD mutant at 50 to 200 nM after 24 hrs by Western blot analysis; assay type: cell-based; how it was run: as §3
# [14] = system: NCI-H322M; experiment: Antiproliferative activity against human NCI-H322M cells assessed as reduction in cell viability after 48 hrs by CellTiter-Blue assay; assay type: functional; details: read-out: LC50 (the source's name); how it was run: as §2
# [15] = system: HL-60; experiment: Effect on c-Flip protein degradation in p53 null human HL60 cells harboring wild type FLT3 at 50 to 200 nM after 24 hrs by Western blot analysis; assay type: functional, cell-based; how it was run: as §3
# [16] = system: RXF 393; experiment: Antiproliferative activity against human RXF393 cells assessed as reduction in cell viability after 48 hrs by CellTiter-Blue assay; assay type: functional; details: RXF 393, 48 h, read-out: LC50 (the source's name); how it was run: as §2
# [17] = system: UACC-257; experiment: Antiproliferative activity against human UACC257 cells assessed as reduction in cell viability after 48 hrs by CellTiter-Blue assay; assay type: functional; details: UACC-257, 48 h, read-out: LC50 (the source's name); how it was run: as §1
# [18] = system: EKVX; experiment: Antiproliferative activity against human EKVX cells assessed as reduction in cell viability after 48 hrs by CellTiter-Blue assay; assay type: functional; details: read-out: LC50 (the source's name); how it was run: as §2
# [19] = biological target: Protein deacetylase HDAC6 (Homo sapiens) (UniProt Q9UBN7); experiment: Inhibition of HDAC6 in human MV4-11 cells assessed as tubulin acetylation at 500 nM incubated for 3 hrs followed by compound washout and measured after 30 mins to 6 hrs by Western blot analysis; assay type: cell-based
# How it was run: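 MV4-11 cells exposed for 3 h, drug washed out, then cultured drug-free for 30 min, 1, 3 or 6 h. Acetylation read by western blot; t = 0 taken right after the 3 h exposure.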
# [20] = system: MV4-11; experiment: Down regulation of MDM2 expression in human MV4-11 cells harboring wild type p53/FLT3-ITD mutant at 50 to 200 nM after 24 hrs by Western blot analysis; assay type: functional, cell-based; how it was run: as §3
# [21] = system: RS4-11; experiment: Induction of apoptosis in human RS4:11 cells harboring wild type p53/FLT3 assessed as cleavage of pro-caspase 3 at 200 nM after 24 hrs by Western blot analysis; assay type: functional, cell-based; how it was run: as §3
# [22] = system: SR; experiment: Antiproliferative activity against human SR cells assessed as reduction in cell viability after 48 hrs by CellTiter-Blue assay; assay type: functional; details: read-out: LC50 (the source's name); how it was run: as §1
# [23] = system: MV4-11; experiment: Induction of autophagy in human MV4-11 cells harboring wild type p53/FLT3-ITD mutant assessed as LC-3 degradation at 50 to 200 nM after 24 hrs by Western blot analysis; assay type: functional, cell-based; how it was run: as §3
# [24] = system: UO-31; experiment: Antiproliferative activity against human UO31 cells assessed as reduction in cell viability after 48 hrs by CellTiter-Blue assay; assay type: functional; details: UO-31, 48 h, read-out: LC50 (the source's name); how it was run: as §1
# [25] = system: SF-539; experiment: Antiproliferative activity against human SF539 cells assessed as reduction in cell viability after 48 hrs by CellTiter-Blue assay; assay type: functional; details: SF-539, 48 h, read-out: LC50 (the source's name); how it was run: as §2
# [26] = system: HT-29; experiment: Antiproliferative activity against human HT-29 cells assessed as reduction in cell viability after 48 hrs by CellTiter-Blue assay; assay type: functional; details: HT-29, 48 h, read-out: LC50 (the source's name); how it was run: as §2
# Chain of Protein deacetylase HDAC6 (Homo sapiens) (Q9UBN7 whole entry): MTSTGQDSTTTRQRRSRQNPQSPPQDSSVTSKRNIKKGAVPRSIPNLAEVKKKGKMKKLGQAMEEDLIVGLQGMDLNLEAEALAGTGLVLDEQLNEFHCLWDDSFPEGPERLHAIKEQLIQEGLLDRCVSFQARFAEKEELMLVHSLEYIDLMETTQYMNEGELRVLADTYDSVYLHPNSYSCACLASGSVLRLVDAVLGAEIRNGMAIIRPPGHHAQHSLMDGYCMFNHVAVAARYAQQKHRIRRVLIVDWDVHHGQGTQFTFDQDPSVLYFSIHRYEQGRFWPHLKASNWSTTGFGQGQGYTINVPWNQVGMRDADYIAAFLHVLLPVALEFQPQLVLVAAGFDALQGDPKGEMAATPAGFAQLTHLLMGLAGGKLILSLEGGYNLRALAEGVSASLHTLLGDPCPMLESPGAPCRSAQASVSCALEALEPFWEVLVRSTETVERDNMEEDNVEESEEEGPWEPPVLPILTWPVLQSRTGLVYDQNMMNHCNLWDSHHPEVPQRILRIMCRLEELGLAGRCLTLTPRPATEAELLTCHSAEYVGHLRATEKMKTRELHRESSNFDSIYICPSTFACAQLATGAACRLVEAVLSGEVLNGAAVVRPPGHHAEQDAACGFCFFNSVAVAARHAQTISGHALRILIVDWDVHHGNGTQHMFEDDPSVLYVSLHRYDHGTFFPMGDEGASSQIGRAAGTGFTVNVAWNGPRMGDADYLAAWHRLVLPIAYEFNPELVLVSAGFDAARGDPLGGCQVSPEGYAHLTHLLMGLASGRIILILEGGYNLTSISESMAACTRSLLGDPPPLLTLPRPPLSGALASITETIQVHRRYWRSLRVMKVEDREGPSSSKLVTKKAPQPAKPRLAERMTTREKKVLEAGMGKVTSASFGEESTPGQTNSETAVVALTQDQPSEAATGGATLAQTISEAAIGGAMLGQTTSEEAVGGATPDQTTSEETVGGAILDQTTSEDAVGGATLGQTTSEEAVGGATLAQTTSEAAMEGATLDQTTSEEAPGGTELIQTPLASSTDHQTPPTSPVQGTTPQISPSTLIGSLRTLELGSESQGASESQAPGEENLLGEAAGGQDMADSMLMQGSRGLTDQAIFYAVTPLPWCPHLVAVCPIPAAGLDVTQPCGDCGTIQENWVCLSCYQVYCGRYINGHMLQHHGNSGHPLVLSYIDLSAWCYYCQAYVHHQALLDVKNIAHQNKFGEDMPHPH
smiles,measurement,setting,value
CCCNNC(=O)/C=C/c1ccc(CNCCc2c(C)[nH]c3ccccc23)cc1.O=C(O)C(F)(F)F,CC50,[1],> 10 µM
same,CC50,[2],4.3 µM
same,Activity,[3],inactive
same,Activity,[4],inactive
same,CC50,[5],> 10 µM
same,CC50,[6],> 10 µM
same,CC50,[7],> 10 µM
same,Cmax,[8],45.1 ng/mL
same,CC50,[9],> 10 µM
same,CC50,[10],> 10 µM
same,CC50,[11],> 10 µM
same,CC50,[12],> 10 µM
same,inhibition,[13],Active
same,CC50,[14],> 10 µM
same,Activity,[15],Active
same,CC50,[16],0.666 µM
same,CC50,[17],> 10 µM
same,CC50,[18],> 10 µM
same,inhibition,[19],inactive
same,Activity,[20],Active
same,Activity,[21],Active
same,CC50,[22],> 10 µM
same,Activity,[23],Active
same,CC50,[24],> 10 µM
same,CC50,[25],> 10 µM
same,CC50,[26],> 10 µM
